Results as given in ChEMBL document CHEMBL3864121, “Development of ebsulfur analogues as potent antibacterials against methicillin-resistant Staphylococcus aureus” (Bioorg Med Chem, 2016).
≈ marks a conversion by molar mass, not a printed value.

Tests used:
[1] = system: Staphylococcus aureus; assay: Antibacterial activity against methicillin-sensitive Staphylococcus aureus ATCC 6538 measured after overnight incubation by broth double-dilution method; assay type: functional
Outline: (§1)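 MIC by broth double-dilution in liquid Mueller-Hinton medium. Values are reported in µg/mL.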

[2] = system: Staphylococcus aureus; assay: Antibacterial activity against methicillin-sensitive Staphylococcus aureus ATCC 25923 measured after overnight incubation by broth double-dilution method; assay type: functional; outline: as §1
[3] = system: Staphylococcus aureus; assay: Antibacterial activity against methicillin-sensitive Staphylococcus aureus ATCC 29213 measured after overnight incubation by broth double-dilution method; assay type: functional; outline: as §1
[4] = system: Staphylococcus aureus; assay: Antibacterial activity against methicillin-resistant Staphylococcus aureus ATCC 33591 measured after overnight incubation by broth double-dilution method; assay type: functional; outline: as §1
[5] = system: Staphylococcus aureus; assay: Antibacterial activity against methicillin-resistant Staphylococcus aureus 1 measured after overnight incubation by broth double-dilution method; assay type: functional; outline: as §1
[6] = system: Staphylococcus aureus; assay: Antibacterial activity against methicillin-resistant Staphylococcus aureus 2 measured after overnight incubation by broth double-dilution method; assay type: functional; outline: as §1
[7] = system: Staphylococcus aureus; assay: Antibacterial activity against methicillin-resistant Staphylococcus aureus BRS3 measured after overnight incubation by broth double-dilution method; assay type: functional; outline: as §1
[8] = system: Staphylococcus aureus; assay: Antibacterial activity against methicillin-resistant Staphylococcus aureus C1 measured after overnight incubation by broth double-dilution method; assay type: functional; outline: as §1
[9] = system: Staphylococcus aureus; assay: Antibacterial activity against methicillin-resistant Staphylococcus aureus C2 measured after overnight incubation by broth double-dilution method; assay type: functional; outline: as §1
[10] = system: Staphylococcus aureus; assay: Antibacterial activity against methicillin-resistant Staphylococcus aureus C7 measured after overnight incubation by broth double-dilution method; assay type: functional; outline: as §1
[11] = system: Staphylococcus aureus; assay: Antibacterial activity against methicillin-resistant Staphylococcus aureus C14 measured after overnight incubation by broth double-dilution method; assay type: functional; outline: as §1
[12] = system: Staphylococcus aureus; assay: Antibacterial activity against methicillin-resistant Staphylococcus aureus C16 measured after overnight incubation by broth double-dilution method; assay type: functional; outline: as §1
[13] = system: Staphylococcus aureus; assay: Antibacterial activity against methicillin-resistant Staphylococcus aureus C19 measured after overnight incubation by broth double-dilution method; assay type: functional; outline: as §1
[14] = system: Staphylococcus aureus; assay: Antibacterial activity against methicillin-resistant Staphylococcus aureus G1 measured after overnight incubation by broth double-dilution method; assay type: functional; outline: as §1
[15] = system: Staphylococcus aureus; assay: Antibacterial activity against methicillin-resistant Staphylococcus aureus G6 measured after overnight incubation by broth double-dilution method; assay type: functional; outline: as §1
[16] = system: Staphylococcus aureus; assay: Antibacterial activity against methicillin-resistant Staphylococcus aureus G12 measured after overnight incubation by broth double-dilution method; assay type: functional; outline: as §1
[17] = system: Staphylococcus aureus; assay: Antibacterial activity against methicillin-resistant Staphylococcus aureus G14 measured after overnight incubation by broth double-dilution method; assay type: functional; outline: as §1
[18] = system: Staphylococcus aureus; assay: Antibacterial activity against methicillin-resistant Staphylococcus aureus NRS4 measured after overnight incubation by broth double-dilution method; assay type: functional; outline: as §1
[19] = system: Staphylococcus aureus; assay: Antibacterial activity against methicillin-resistant Staphylococcus aureus NRS51 measured after overnight incubation by broth double-dilution method; assay type: functional; outline: as §1
[20] = system: Staphylococcus aureus; assay: Antibacterial activity against methicillin-resistant Staphylococcus aureus NRS77 measured after overnight incubation by broth double-dilution method; assay type: functional; outline: as §1
[21] = system: Staphylococcus aureus; assay: Antibacterial activity against methicillin-resistant Staphylococcus aureus S14 measured after overnight incubation by broth double-dilution method; assay type: functional; outline: as §1
[22] = system: Staphylococcus aureus; assay: Antibacterial activity against methicillin-resistant Staphylococcus aureus S17 measured after overnight incubation by broth double-dilution method; assay type: functional; outline: as §1
[23] = system: Staphylococcus aureus; assay: Antibacterial activity against methicillin-resistant Staphylococcus aureus S22 measured after overnight incubation by broth double-dilution method; assay type: functional; outline: as §1
[24] = system: Staphylococcus aureus; assay: Antibacterial activity against methicillin-resistant Staphylococcus aureus S24 measured after overnight incubation by broth double-dilution method; assay type: functional; outline: as §1
[25] = system: Staphylococcus aureus; assay: Antibacterial activity against methicillin-resistant Staphylococcus aureus USA100 measured after overnight incubation by broth double-dilution method; assay type: functional; outline: as §1
[26] = system: Staphylococcus aureus; assay: Antibacterial activity against methicillin-resistant Staphylococcus aureus USA200 measured after overnight incubation by broth double-dilution method; assay type: functional; outline: as §1
[27] = system: Staphylococcus aureus; assay: Antibacterial activity against methicillin-resistant Staphylococcus aureus USA300 measured after overnight incubation by broth double-dilution method; assay type: functional; outline: as §1
[28] = system: Staphylococcus aureus; assay: Antibacterial activity against methicillin-resistant Staphylococcus aureus USA600 measured after overnight incubation by broth double-dilution method; assay type: functional; outline: as §1
[29] = system: Staphylococcus epidermidis; assay: Antibacterial activity against Staphylococcus epidermidis ATCC 35984 measured after overnight incubation by broth double-dilution method; assay type: functional; settings: RP62A
Outline: (§2)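 MIC by broth double-dilution in Mueller-Hinton medium. Re-testing at the time-kill inoculum used 1×10^6 CFU/mL.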

[30] = system: Enterococcus faecalis; assay: Antibacterial activity against Enterococcus faecalis ATCC 29212 measured after overnight incubation by broth double-dilution method; assay type: functional; outline: as §2
[31] = system: Enterococcus faecalis; assay: Antibacterial activity against Enterococcus faecalis ATCC 49533 measured after overnight incubation by broth double-dilution method; assay type: functional; outline: as §2
[32] = system: Enterococcus faecium; assay: Antibacterial activity against Enterococcus faecium BM4105-RF measured after overnight incubation by broth double-dilution method; assay type: functional; outline: as §1
[33] = system: Enterococcus; assay: Antibacterial activity against Vancomycin-resistant Enterococcus measured after overnight incubation by broth double-dilution method; assay type: functional; outline: as §1
[34] = system: Listeria monocytogenes; assay: Antibacterial activity against Listeria monocytogenes ATCC 19115 measured after overnight incubation by broth double-dilution method; assay type: functional; outline: as §2
[35] = system: Mycolicibacterium smegmatis; assay: Antibacterial activity against Mycobacterium smegmatis MC2-155 measured after overnight incubation by broth double-dilution method; assay type: functional; settings: str. MC2 155; outline: as §1
[36] = system: Staphylococcus aureus; assay: Antibiofilm activity against methicillin-sensitive Staphylococcus aureus ATCC 6538 assessed as reduction of biofilm at […] measured after 24 hrs by crystal violet staining based method relative to control; assay type: functional; parameters: scale not given: the % may be the effect or the level left
[37] = system: Staphylococcus epidermidis; assay: Antibiofilm activity against Staphylococcus epidermidis ATCC 35984 assessed as reduction of biofilm at […] ug/ml measured after 24 hrs by crystal violet staining based method relative to control; assay type: functional, RP62A; parameters: scale not given: the % may be the effect or the level left
[38] = Cytotoxicity against HEK293 cells assessed as cell death at […] measured after 24 hrs by resazurin dye-based fluorescence analysis relative to untreated control; assay type: toxicity; settings: human, hek293, 24 h

SMILES: COc1cc(OC)cc(-n2sc3ccccc3c2=O)c1
- MIC [1]: 1 µg/mL (≈ 3.48 µM)
- MIC [2]: 0.5 µg/mL (≈ 1.74 µM)
- MIC [3]: ≤ 0.25 µg/mL
- MIC [4]: ≤ 0.25 µg/mL
- MIC [5]: ≤ 0.25 µg/mL
- MIC [6]: 1 µg/mL (≈ 3.48 µM)
- MIC [7]: 2 µg/mL (≈ 6.96 µM)
- MIC [8]: 0.5 µg/mL (≈ 1.74 µM)
- MIC [9]: ≤ 0.25 µg/mL
- MIC [10]: 0.5 µg/mL (≈ 1.74 µM)
- MIC [11]: 2 µg/mL (≈ 6.96 µM)
- MIC [12]: 2 µg/mL (≈ 6.96 µM)
- MIC [13]: ≤ 0.25 µg/mL
- MIC [14]: 1 µg/mL (≈ 3.48 µM)
- MIC [15]: 1 µg/mL (≈ 3.48 µM)
- MIC [16]: 0.5 µg/mL (≈ 1.74 µM)
- MIC [17]: ≤ 0.25 µg/mL
- MIC [18]: 2 µg/mL (≈ 6.96 µM)
- MIC [19]: 1 µg/mL (≈ 3.48 µM)
- MIC [20]: 2 µg/mL (≈ 6.96 µM)
- MIC [21]: ≤ 0.25 µg/mL
- MIC [22]: 1 µg/mL (≈ 3.48 µM)
- MIC [23]: 0.5 µg/mL (≈ 1.74 µM)
- MIC [24]: ≤ 0.25 µg/mL
- MIC [25]: 0.5 µg/mL (≈ 1.74 µM)
- MIC [26]: 0.5 µg/mL (≈ 1.74 µM)
- MIC [27]: ≤ 0.25 µg/mL
- MIC [28]: 2 µg/mL (≈ 6.96 µM)
- MIC [29]: 0.25 µg/mL (≈ 0.87 µM)
- MIC [30]: 2 µg/mL (≈ 6.96 µM)
- MIC [31]: 7.8 µg/mL (≈ 27.1 µM)
- MIC [32]: 3.9 µg/mL (≈ 13.6 µM)
- MIC [33]: 0.5 µg/mL (≈ 1.74 µM)
- MIC [34]: 2 µg/mL (≈ 6.96 µM)
- MIC [35]: 2 µg/mL (≈ 6.96 µM)
- Activity [36]: 40%
- Activity [37]: 50%
- Activity [38]: > 20%
